FGF22 binding-1 – binders of recombinant human FGF22 by thermal shift. SYPRO orange fluorescence; percent of sucrose octasulfate shift, DMSO zero. activity (Tm shift, normalised), % at 9.99 µM. 340,000 tested, 1.5% active;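 active = mean Tm shift, scaled 0 neutral to 100 positive control, at about 1.3% or above, every replicate too, limit read from the data; inconclusive = no clear call, values can overlap the other calls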
Target sequence (Q9HCT0 whole entry, looked up): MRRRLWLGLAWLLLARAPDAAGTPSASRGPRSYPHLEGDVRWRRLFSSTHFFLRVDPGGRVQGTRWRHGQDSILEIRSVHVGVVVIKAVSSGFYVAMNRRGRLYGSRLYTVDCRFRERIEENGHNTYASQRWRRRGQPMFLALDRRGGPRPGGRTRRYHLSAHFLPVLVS
ARNT-TACC3 inh – disrupts binding between human ARNT and TACC3; AlphaScreen His-ARNT PAS-B/GST-TACC3 binding, luminescence; TACC3 fragment carries E629A point mutation; inhibition, % at 9.99 µM; 390,000 tested, 0.66% active;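 active = mean inhibition of replicates at least 50% and at least half of replicates each reaching 50%; inconclusive = half or more replicates reach 50% but mean below 50%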
XiGFP reactiv – X-chromosome reactivation activator. 360,000 tested, 0.055% active. activation, % at 7.58 µM. XiGFP mouse fibroblasts, % GFP-positive cells imaging, 3 d; cells co-treated with 5-aza-dC sensitizer; scaled so ellipticine positive control = 100%;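 active = mean normalized replicate activation at least 10% and every replicate at or above 10%; inconclusive = only one of the two criteria met; inactive = mean below 10% and not all replicates reach 10%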
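System: 68-5-11 XiGFP fibroblast line | Buffer or medium: DMEM containing 5-aza-dC | Compound: Single point | Times: Compounds 3 days, fix/stain 15 min at room temperature | Benchmarks: Positive control ellipticine, 6 µM final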
DENV2 CPE rescue – DENV2-induced cell death inhibition; 350,000 tested, 1.7% active; CPE inhibition, % at 9.99 µM; DENV2-infected cells, cytopathic effect rescue, plate reader; AID 651640; in the data active = CPE inhibition above about 20%, passing the limit was not always enough; inconclusive = no clear call, values can overlap the other calls; tested in BHK-21 cells
SIRT5 block – inhibitors of human sirtuin-5 desuccinylase; inhibition, % at 15 µM; AID 652115; Q9NXA8; Purified SirT5, succinyl-peptide AMC, trypsin-coupled fluorescence; 330,000 tested, 1.1% active; in the data active = inhibition above about 15%; inconclusive = no clear call, values can overlap the other calls
Target sequence (Q9NXA8 whole entry, looked up): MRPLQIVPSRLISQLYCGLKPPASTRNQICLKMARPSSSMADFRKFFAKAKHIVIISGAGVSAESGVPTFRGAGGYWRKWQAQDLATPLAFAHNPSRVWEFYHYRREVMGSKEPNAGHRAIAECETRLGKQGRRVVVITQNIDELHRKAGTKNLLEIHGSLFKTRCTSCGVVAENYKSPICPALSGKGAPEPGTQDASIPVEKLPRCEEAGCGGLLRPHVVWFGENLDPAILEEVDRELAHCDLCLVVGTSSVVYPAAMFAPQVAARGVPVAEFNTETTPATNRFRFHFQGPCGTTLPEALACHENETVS
FN deposit inh – fibronectin deposition inhibition | AID 743247 | AH1F fibroblasts, Alexa488-fibronectin deposition fluorescence, overnight | inhibition, % at 12.6 µM | 350,000 tested, 0.086% active;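 active = mean inhibition across replicates of 30% or more, regardless of how many single replicates reach that level; inconclusive = mean under 30% yet at least half of replicates reach 30%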
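test system = AH1F fibroblasts assembling fluorescent fibronectin matrix | quantity = 10000 AH1F cells per well | buffer or medium = DMEM plus 2% serum, read in PBS | doses = single dose, pinned | incubation = 1 h cell attachment, overnight exposure to compound and label | detection = fluorescence at 485 nm excitation, 525 nm emission | read-out basis = inhibition from reduced deposited-fibronectin fluorescence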
FGF22 binding-2 – binders of human FGF22 by thermal shift; 1,000 tested, 2% active; shares compounds with FGF22 binding-1; thermal shift activity, °C (ΔTm) at 38 µM; recombinant FGF22 thermal shift, SYPRO orange fluorescence;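 active = fitted rise in melting shift crosses a set limit at or below the top valid dose tested; inconclusive = flat fit at mid-level activity, or a poor quality fit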
SYPRO no-protein – counter-screen for FGF22 binders: compound-only thermal shift, no protein. 1,000 tested, 2% active. compound-only SYPRO orange thermal shift counter-screen. AID 743019. AC50, µM (top dose mostly 38 µM). shares compounds with FGF22 binding-1;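 active = rising signal whose fitted curve reaches the 0.54 level within the top valid dose, showing a melting point, actives reach about 13 µM in these data; inactive = the rest, including activity in the opposite direction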; also: value is where the raw curve crosses a fixed level and not half-maximal
Hits are given with their value; . = inactive; ? = inconclusive; / = no result given. Shown are actives, neighbours in structure and some others; about 3.8% of the full set was active somewhere.

SMILES	FGF22 binding-1	ARNT-TACC3 inh	XiGFP reactiv	DENV2 CPE rescue	SIRT5 block	FN deposit inh	FGF22 binding-2	SYPRO no-protein
O=C(O)/C=C/c1cccc(NC(=O)Nc2ccc([N+](=O)[O-])cc2)c1	1.6	.	.	.	.	.	.	.
CC1CCCCN1S(=O)(=O)c1ccc(C(=O)Nc2nnc(-c3ccco3)o2)cc1 (configuration not stated)	.	.	.	.	.	.	/	/
O=C1N[C@H](Cc2ccccc2)COCc2cn(nn2)CC[C@H]1Cc1ccc(-c2ccccc2)cc1	/	/	.	/	/	.	/	/
CC1=CC(C)(C)N(C(=O)c2ccccc2)c2ccc(C)cc21	/	.	/	/	/	.	/	/
CN(C)CC(=O)N1[C@@H]2c3ccc(-c4ccccc4)c(=O)n3C[C@H]1[C@H](CO)[C@H]2C(=O)N1CCN(C)CC1	.	.	.	.	.	/	/	/
CC(C)C[C@@H](CO)N1CCN(Cc2ccccc2)CCC1=O	/	.	.	/	/	.	/	/
Cc1noc(C)c1S(=O)(=O)N(C)C[C@H]1Oc2ccc(NS(=O)(=O)c3cccs3)cc2C(=O)N([C@@H](C)CO)C[C@H]1C	2.1	.	.	.	.	/	.	.
COc1cc(C2NC(=O)NC(C)=C2C(=O)OC2CCCCC2)cc(Cl)c1O (configuration not stated)	.	/	.	.	.	.	/	/
O=C(N/N=C/c1cccc(O)c1)c1cc(-c2ccc3c(c2)OCO3)n[nH]1	1.9	/	.	.	.	.	.	.
CC1(C(=O)O)CCN1C(=O)c1ccccc1F (configuration not stated)	21.8	/	.	.	/	/	.	.
O=C(C[C@H]1C=C[C@H](NS(=O)(=O)c2ccccc2)[C@@H](CO)O1)N1CCc2ccccc2C1	.	.	.	.	.	/	/	/
CO[C@H]1CN(C)C(=O)c2cc(NC(=O)C3CC3)ccc2OC[C@H](C)N(Cc2cccc(F)c2)C[C@@H]1C	.	.	.	.	.	.	/	/
O=C(O)C1CSC2(CCN(Cc3ccccc3)CC2)N1 (configuration not stated)	39	.	/	.	.	/	.	.
COCCNC(=O)c1cccc2c(-c3cnn(C)c3)coc12	2.4	/	.	.	.	.	.	.
C[C@@H]1CN([C@H](C)CO)S(=O)(=O)c2ccc(/C=C/c3ccccc3)cc2O[C@H]1CN(C)Cc1ccc(C(=O)O)cc1	.	.	.	.	?	/	/	/
C/C(=N\NC(=O)c1ccc(Cl)c(Cl)c1)c1ccccn1	.	/	.	?	.	.	/	/
O=C(N[C@@H]1CC[C@@H](CCn2cc(C3CC3)nn2)O[C@@H]1CO)c1cccnc1	.	.	.	?	.	.	/	/
C[C@@H]1CN([C@H](C)CO)S(=O)(=O)c2ccc(-c3cncnc3)cc2O[C@@H]1CN(C)C(=O)CN(C)C	15.3	.	.	.	.	.	.	.
C[C@H]1CN([C@@H](C)CO)C(=O)c2cc(C3=CCCC3)cnc2O[C@@H]1CN(C)C(=O)CN(C)C	.	.	.	.	.	.	/	/
O=C(Nc1nccs1)c1ccc(S(=O)(=O)NCc2cccs2)cc1	1.4	.	/	.	.	/	.	.
COc1ccc2c3c([nH]c2c1)[C@H](CO)N(C(=O)c1ccccc1)CC31CCN(C)CC1	.	/	.	.	.	/	/	/
COc1ccc(NC(=O)N2CCCCN3[C@H](C2)[C@H](c2ccc(C#Cc4ccccc4)cc2)[C@@H]3CO)cc1	/	.	/	/	/	/	/	/
C[C@H](CO)N1C[C@H](C)[C@@H](CN(C)C(=O)CN(C)C)Oc2cc(C3=CCCCC3)ccc2S1(=O)=O	1.6	.	.	.	.	.	.	.
O=C(Cc1cccnc1)N1[C@@H](CO)[C@H](c2ccccc2)[C@@H]1CNCC1CCC1	.	.	.	.	.	.	/	/
C[C@H]1COCn2nncc2CC[C@@H](Cc2ccc(-c3ccccc3)cc2)C(=O)N1	/	/	.	/	/	.	/	/
SMILES	FGF22 binding-1	ARNT-TACC3 inh	XiGFP reactiv	DENV2 CPE rescue	SIRT5 block	FN deposit inh	FGF22 binding-2	SYPRO no-protein
C[C@@H]1CN([C@@H](C)CO)S(=O)(=O)c2ccc(C3=CCCCC3)cc2O[C@H]1CN(C)C(=O)CN(C)C	1.3	.	.	.	.	.	.	.
O=C(O)[C@@H]1[C@@H](CO)[C@@H]2Cn3c(ccc(-c4cncnc4)c3=O)[C@@H]2N1C(=O)C1CCCCC1	.	.	.	.	.	.	/	/
C[C@H](CO)N1C[C@H](C)[C@@H](CN(C)S(C)(=O)=O)Oc2c(NC(=O)CCC(F)(F)F)cccc2C1=O	/	/	.	/	/	/	/	/
C[C@H]1CN([C@@H](C)CO)C(=O)c2cc(NC(=O)c3ccncc3)ccc2O[C@@H]1CN(C)S(=O)(=O)c1cn(C)cn1	1.4	.	.	.	.	/	.	.
C[C@@H](NC(=O)C[C@@H]1C=C[C@H](NC(=O)Nc2ccc3c(c2)OCO3)[C@H](CO)O1)c1ccccc1	.	.	.	.	.	.	/	/
O=C(NC(O)C(=O)c1ccccc1)c1ccccn1 (configuration not stated)	.	.	.	.	.	.	/	/
O=C(C[C@@H]1C[C@@H]2c3cc(NC(=O)NC4CCCC4)ccc3O[C@@H]2[C@H](CO)O1)NCc1cc(F)ccc1F	/	/	.	/	/	.	/	/
N#CCSc1n[nH]c2nc3c(c(=O)n12)C1(CCCCC1)Cc1ccccc1-3	1.9	.	.	.	.	.	.	.
C[C@H]1CN([C@@H](C)CO)C(=O)c2cc(NC(=O)CCC(F)(F)F)ccc2O[C@H]1CN(C)CC1CC1	1.8	.	.	.	.	/	.	.
C[C@@H]1CN([C@H](C)CO)C(=O)Cc2cc(NC(=O)C3CC3)ccc2O[C@H]1CN(C)S(=O)(=O)c1cn(C)cn1	1.3	.	.	.	.	/	.	.
O=C(N/N=C/c1ccc(Cl)cc1)c1ccc2nc[nH]c2c1	2.5	/	.	.	/	/	.	.
Cc1noc(NC(=O)c2cccc(Cl)c2Cl)c1C#N	1.3	.	.	.	.	.	.	.
N#C[C@H]1[C@@H](c2ccccc2-c2cccc(F)c2)[C@H](CO)N1C(=O)C1CCCC1	/	/	.	.	.	.	/	/
CCNC(=O)Nc1ccc2c(c1)C(=O)N(C)[C@H]1CC[C@H](CC(=O)NCc3ccc(F)cc3)O[C@H]1CO2	28.2	.	.	.	.	.	.	.
c1ccc(NCc2ccccn2)cc1	1.4	.	.	.	.	.	.	.
CCCNC(=O)Nc1ccc2c(c1)C(=O)N(C)[C@H]1CC[C@H](CC(=O)NC)O[C@@H]1CO2	.	.	.	.	/	/	/	/
